Laboratory results reported in ChEMBL document CHEMBL1154907, “Synthesis and preclinical evaluations of 2-(2-fluorophenyl)-6,7-methylenedioxyquinolin-4-one monosodium phosphate (CHM-1-P-Na) as a potent antitumor agent” (J Med Chem, 2010).
The source made the active and inactive calls. The rule behind the calls is not given here.

Columns and labels:
[1] = Growth inhibition of human RXF631L cells by SRB assay; type: functional, RXF 631
In short: (§1)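 Cancer cell panel; growth measured by sulforhodamine B colorimetric method across five concentrations from 10^-4 to 10^-8 M; GI50, TGI and LC50 derived from computer-analysed dose-response curves.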

[2] = target: Cathepsin S (Homo sapiens) (UniProt P25774); assay: Inhibition of human cathepsin S at 10 uM by enzyme assay
In short: (§2)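 Commercial spectrum screen of enzyme assays under standard protocols; percent inhibition tested at 10 μM; IC50 determined for targets showing significant inhibition at that concentration; SEM given where multiple independent determinations.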

ACHN = assay: Growth inhibition of human ACHN cells by SRB assay; type: functional
In short: (§3)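 Human cancer cell panel; five concentrations from 10^-4 to 10^-8 M; growth measured by sulforhodamine B colorimetric method; GI50, TGI and LC50 derived from computer-analysed dose-response curves.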

U-251 = assay: Growth inhibition of human U251 cells by SRB assay; type: functional; in short: as §1
St-4 = assay: Growth inhibition of human St-4 cells by SRB assay; type: functional; in short: as §1
[3] = Growth inhibition of human HBC5 cells by SRB assay; type: functional; in short: as §3
SK-OV-3 [4] = assay: Cell cycle arrest in human SKOV3 cells assessed as increase in accumulation at G2/M phase at 10 uM after 36 hrs by propidium iodide-based flow cytometry; type: functional
In short: (§4)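 SKOV-3 cells (DMEM/F-12, 10% fetal calf serum) treated with 10 μM for 6, 12, 24, 36 or 48 h; trypsinized, PBS-washed, fixed in 70% ice-cold ethanol overnight at -20 °C, RNase A treated, propidium iodide stained; DNA content by flow cytometry, phase percentages and hypodiploid fraction scored.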

MKN-45 = assay: Growth inhibition of human MKN45 cells by SRB assay; type: functional; in short: as §3
OVCAR-8 = assay: Growth inhibition of human OVCAR8 cells by SRB assay; type: functional; in short: as §3
HT-29 = assay: Growth inhibition of human HT-29 cells by SRB assay; type: functional; in short: as §3
HCT-116 = assay: Growth inhibition of human HCT116 cells by SRB assay; type: functional; in short: as §3
MKN-7 = assay: Growth inhibition of human MKN7 cells by SRB assay; type: functional; in short: as §3
DMS-273 = assay: Growth inhibition of human DMS273 cells by SRB assay; type: functional; in short: as §3
HCC 2998 = assay: Growth inhibition of human HCC2998 cells by SRB assay; type: functional; in short: as §3
OVCAR-5 = assay: Growth inhibition of human OVCAR5 cells by SRB assay; type: functional; in short: as §3
NCI-H23 = assay: Growth inhibition of human NCI-H23 cells by SRB assay; type: functional; in short: as §3
[5] = target: Glutamate decarboxylase (Clostridium perfringens (strain 13 / Type A)) (UniProt Q8XIQ6); assay: Inhibition of Clostridium perfringens glutamate decarboxylase at 10 uM by enzyme assay
In short: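 Single-concentration screen at 10 μM in a contract enzyme assay panel run under standard protocols. Read-out is percent inhibition of the enzyme.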

SK-OV-3 [6] = assay: Cell cycle arrest in human SKOV3 cells assessed as decrease in accumulation at G0/G1 phase at 10 uM after 36 hrs by propidium iodide-based flow cytometry; type: functional; in short: as §4
OVCAR-4 = assay: Growth inhibition of human OVCAR4 cells by SRB assay; type: functional; in short: as §3
OVCAR-3 [7] = assay: Antitumor activity against human OVCAR-3 cells xenografted in nude mouse assessed as increase in lifespan of organism at 134 mg/kg, ip administered in Q7D x 3 schedule relative to control; type: functional; details: route intraperitoneal
[8] = target: Cathepsin E (Homo sapiens) (UniProt P14091); assay: Inhibition of human cathepsin E at 10 uM by enzyme assay; in short: as §2
LOX IMVI = assay: Growth inhibition of human LOXIMVI cells by SRB assay; type: functional; in short: as §3
MCF7 = assay: Growth inhibition of human MCF7 cells by SRB assay; type: functional; in short: as §3
OVCAR-3 [9] = assay: Antitumor activity against human OVCAR-3 cells xenografted in nude mouse assessed as increase in lifespan of organism at 200 mg/kg, ip administered in Q7D x 3 schedule relative to control; type: functional; details: route intraperitoneal
SF-295 = assay: Growth inhibition of human SF295 cells by SRB assay; type: functional; in short: as §1
PC-3 = assay: Growth inhibition of human PC3 cells by SRB assay; type: functional; in short: as §3
[10] = Cmax in CD1 mouse at 10 mg/kg, ip; type: ADME, organism-based; set-up: dose 10 mg/kg, route intraperitoneal; details: in vivo
In short: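 Male CD-1 (Crl.) mice (22-24 g), single 10 mg/kg dose. Prodrug in 9% NaHCO3/water (1 mg/mL) given iv by tail vein or po by gavage after 4 h fast; parent given ip in cremophor/DMSO/saline 20/5/75 (2 mg/mL). Plasma sampled to 27 h, three mice per time point, acetonitrile precipitation, LC-MS/MS (ESI positive); parameters from mean plasma concentrations.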

SK-OV-3 [11] = assay: Cell cycle arrest in human SKOV3 cells assessed as accumulation of cells with G2/M DNA at 10 uM after 36 hrs by propidium iodide-based flow cytometry; type: functional; in short: as §4
NCI-H460 = assay: Growth inhibition of human NCI-H460 cells by SRB assay; type: functional; in short: as §3
[12] = Half life in CD1 mouse at 10 mg/kg, ip; type: ADME, organism-based; set-up: dose 10 mg/kg, route intraperitoneal; details: in vivo
In short: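 Male CD-1 (Crl.) mice, 22-24 g, single 10 mg/kg ip bolus of parent drug in cremophor/DMSO/saline (20/5/75, v/v; 2 mg/mL, 5 mL/kg). Blood sampled at 0, 5, 15, 30 min, 1, 1.5, 2, 4, 6, 9, 24, 27 h, three mice per time point. Plasma extracted with acetonitrile, analysed by LC-MS/MS. Parameters calculated from mean plasma concentrations.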

Sequence of Cathepsin S (Homo sapiens) (P25774 115-331 limits assumed): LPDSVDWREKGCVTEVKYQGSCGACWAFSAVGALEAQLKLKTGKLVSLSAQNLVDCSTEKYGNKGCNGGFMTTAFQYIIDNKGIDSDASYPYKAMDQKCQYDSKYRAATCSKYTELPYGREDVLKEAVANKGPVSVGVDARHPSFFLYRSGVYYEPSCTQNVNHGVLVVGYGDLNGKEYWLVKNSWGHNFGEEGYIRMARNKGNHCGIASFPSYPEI
Sequence of Cathepsin E (Homo sapiens) (P14091 whole entry): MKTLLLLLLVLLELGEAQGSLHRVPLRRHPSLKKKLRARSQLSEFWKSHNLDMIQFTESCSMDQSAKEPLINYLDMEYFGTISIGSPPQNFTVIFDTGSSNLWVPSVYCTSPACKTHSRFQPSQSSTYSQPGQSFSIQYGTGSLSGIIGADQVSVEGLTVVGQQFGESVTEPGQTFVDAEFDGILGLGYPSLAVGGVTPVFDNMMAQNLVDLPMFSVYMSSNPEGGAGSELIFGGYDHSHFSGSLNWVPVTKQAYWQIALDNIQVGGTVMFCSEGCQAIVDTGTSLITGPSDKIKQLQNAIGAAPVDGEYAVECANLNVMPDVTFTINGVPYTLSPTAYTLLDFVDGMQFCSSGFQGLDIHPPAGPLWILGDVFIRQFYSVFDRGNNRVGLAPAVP

O=c1cc(-c2ccccc2F)[nH]c2cc3c(cc12)OCO3
GI50 ([1]; RXF 631): 79.4 nM | CC50 ([1]; RXF 631, read-out: pLC50 (converted)): > 100000 nM | TGI ([1]; RXF 631, read-out: pTGI (converted)): 501 nM | inhibition [2]: 1% | GI50 (ACHN): 389 nM | CC50 (ACHN; read-out: pLC50 (converted)): > 100000 nM | TGI (ACHN; read-out: pTGI): > 100000 nM | GI50 (U-251; U-251): 69.2 nM | CC50 (U-251; U-251, read-out: pLC50 (converted)): > 100000 nM | TGI (U-251; U-251, read-out: pTGI (converted)): 18200 nM | GI50 (St-4; St-4): 6610 nM | CC50 (St-4; St-4, read-out: pLC50 (converted)): > 100000 nM | TGI (St-4; St-4, read-out: pTGI (converted)): 93300 nM | GI50 ([3]; HBC5): 776 nM | CC50 ([3]; HBC5, read-out: pLC50 (converted)): > 100000 nM | TGI ([3]; HBC5, read-out: pTGI): > 100000 nM | Activity (SK-OV-3 [4]): Active | GI50 (MKN-45; MKN-45): 57.5 nM | CC50 (MKN-45; MKN-45, read-out: pLC50 (converted)): > 100000 nM | TGI (MKN-45; MKN-45, read-out: pTGI): > 100000 nM | GI50 (OVCAR-8; OVCAR-8): 162 nM | CC50 (OVCAR-8; OVCAR-8, read-out: pLC50 (converted)): > 100000 nM | TGI (OVCAR-8; OVCAR-8, read-out: pTGI (converted)): 794 nM | GI50 (HT-29; HT-29): 309 nM | CC50 (HT-29; HT-29, read-out: pLC50 (converted)): > 100000 nM | TGI (HT-29; HT-29, read-out: pTGI (converted)): 1200 nM | GI50 (HCT-116; HCT-116): 64.6 nM | CC50 (HCT-116; HCT-116, read-out: pLC50 (converted)): > 100000 nM | TGI (HCT-116; HCT-116, read-out: pTGI): > 100000 nM | GI50 (MKN-7; MKN-7): 45.7 nM | CC50 (MKN-7; MKN-7, read-out: pLC50 (converted)): > 100000 nM | TGI (MKN-7; MKN-7, read-out: pTGI): > 100000 nM | GI50 (DMS-273; DMS-273): 56.2 nM | CC50 (DMS-273; DMS-273, read-out: pLC50 (converted)): > 100000 nM | TGI (DMS-273; DMS-273, read-out: pTGI): > 100000 nM | GI50 (HCC 2998; HCC 2998): 129 nM | CC50 (HCC 2998; HCC 2998, read-out: pLC50 (converted)): > 100000 nM | TGI (HCC 2998; HCC 2998, read-out: pTGI (converted)): 1260 nM | GI50 (OVCAR-5; OVCAR-5): 813 nM | CC50 (OVCAR-5; OVCAR-5, read-out: pLC50 (converted)): > 100000 nM | TGI (OVCAR-5; OVCAR-5, read-out: pTGI): > 100000 nM | GI50 (NCI-H23; NCI-H23): 1170 nM | CC50 (NCI-H23; NCI-H23, read-out: pLC50 (converted)): > 100000 nM | TGI (NCI-H23; NCI-H23, read-out: pTGI): > 100000 nM | inhibition [5]: 66% | Activity (SK-OV-3 [6]): Active | GI50 (OVCAR-4): 28.2 nM | CC50 (OVCAR-4; read-out: pLC50 (the source's name) (converted)): 513 nM | TGI (OVCAR-4; read-out: pTGI (converted)): 64.6 nM | Activity (OVCAR-3 [7]): 133% | inhibition [8]: 12% | GI50 (LOX IMVI): 123 nM | CC50 (LOX IMVI; read-out: pLC50 (converted)): > 100000 nM | TGI (LOX IMVI; read-out: pTGI (converted)): 676 nM | GI50 (MCF7; MCF7): 158 nM | CC50 (MCF7; MCF7, read-out: pLC50 (converted)): > 100000 nM | TGI (MCF7; MCF7, read-out: pTGI): > 100000 nM | Activity (OVCAR-3 [9]): 124% | GI50 (SF-295; SF-295): 115 nM | CC50 (SF-295; SF-295, read-out: pLC50 (converted)): > 100000 nM | TGI (SF-295; SF-295, read-out: pTGI (converted)): 52500 nM | GI50 (PC-3; PC-3): 75.9 nM | CC50 (PC-3; PC-3, read-out: pLC50 (converted)): > 100000 nM | TGI (PC-3; PC-3, read-out: pTGI): > 100000 nM | Cmax [10]: 155 ng/mL | Activity (SK-OV-3 [11]): Active | GI50 (NCI-H460; NCI-H460, read-out: pGI50 (converted)): > 100000 nM | CC50 (NCI-H460; NCI-H460, read-out: pLC50 (converted)): > 100000 nM | TGI (NCI-H460; NCI-H460, read-out: pTGI): > 100000 nM | half-life [12]: 7.3 h
